≈ marks a conversion by molar mass, not a printed value. Calls of active or inactive are those of the source. No cut-off for these calls is given here.

Data set [1] in a line: Toxicity in brine shrimp. It counts as organism-based. The following applies: artemia, in vivo.
For data set [2], the system named is P388. Description: Cytotoxicity in mouse P388 cells. The note with it: read-out: ED50 (the source's name). The class given is functional.
The nature of data set [3]: Antimitotic activity in rat ASK cells assessed as reversal of astrocyte formation at 100 ug/mL. The class given is functional. Summed up: (§1)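 Cultured rat glioma (ASK) cells were used, following Swanson et al. The antimitotic read-out was the dose giving 100% reversal of astrocyte conversion. Pure lignans were tested across a range of concentrations.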
Data set [4] in a line: Antimitotic activity in rat ASK cells assessed as reversal of astrocyte formation at 20 ug/mL. It counts as functional. Summed up: as §1
Data set [5] can be described thus: Antimitotic activity in rat ASK cells assessed as reversal of astrocyte formation at 4 ug/mL. The class given is functional. Summed up:
as §1

A short description of data set [6]: Antimitotic activity in rat ASK cells assessed as reversal of astrocyte formation at 0.8 ug/mL. The class given is functional. Summed up: as §1
The nature of data set [7]: Antimitotic activity in rat ASK cells assessed as reversal of astrocyte formation at 0.16 ug/mL. It counts as functional. Summed up: as §1
Data set [8] in a line: Antimitotic activity in rat ASK cells assessed as reversal of astrocyte formation at 0.032 ug/mL. It counts as functional. Summed up: as §1
Data set [9] in a line: Antimitotic activity in rat ASK cells assessed as reversal of astrocyte formation at 0.0064 ug/mL. The class given is functional. The method in brief:
as §1

Data set [10] deals with A-431. Description: Cytotoxicity against human A431 cells. The class given is functional. The note with it: read-out: ED50 (the source's name).
Data set [11] is described as follows: Cytotoxicity against human BC1 cells. It counts as functional. The note with it: read-out: ED50 (the source's name).
Data set [12] relates to Col2. Description: Cytotoxicity against human Col2 cells. The class given is functional. The following applies: read-out: ED50 (the source's name).
The subject of data set [13] is HT. Description: Cytotoxicity against human HT cells. The note with it: read-out: ED50 (the source's name). The class given is functional.
Data set [14] can be described thus: Cytotoxicity against human KBV1 cells. The note with it: KB-V1, read-out: ED50 (the source's name). The class given is functional.
For data set [15], the system named is LNCaP. Description: Cytotoxicity against human LNCAP cells. The following applies: read-out: ED50 (the source's name). It counts as functional.
Data set [16] concerns Lu1. Description: Cytotoxicity against human Lu1 cells. The class given is functional. The following applies: read-out: ED50 (the source's name).
A short description of data set [17]: Cytotoxicity against human U373 cells. The note with it: U373 MG, read-out: ED50 (the source's name). The class given is functional, U-373MG ATCC.
Data set [18] deals with ZR-75-1. Description: Cytotoxicity against human ZR-75-1 cells. It counts as functional. The following applies: read-out: ED50 (the source's name).
Data set [19] concerns KB. Description: Cytotoxicity against human KB cells. It counts as functional. The note with it: read-out: ED50 (the source's name).
Data set [20] relates to Candida albicans. Description: Antimicrobial activity against Candida albicans ATCC 10231 at 0.2 to 1 ug/ml. It counts as functional, organism-based.

The term LC50 denotes the concentration that kills 50% of the test population. Compound `COc1cc(C[C@H]2C(=O)OC[C@@H]2Cc2ccc3c(c2)OCO3)cc(OC)c1OC` gave an LC50 in [1] of 2.8 µg/mL (≈ 6.99 µM). The EC50 in data set [2] was 0.4 µg/mL (≈ 0.999 µM); in data set [10], above 20 µg/mL; in data set [11] it was 0.05 µg/mL (≈ 0.125 µM); in data set [12] it was 0.08 µg/mL (≈ 0.2 µM); in data set [13], 0.07 µg/mL (≈ 0.175 µM); in data set [14], 0.06 µg/mL (≈ 0.15 µM). The EC50 stood at 0.16 µg/mL (≈ 0.4 µM) in data set [15]; 0.1 µg/mL (≈ 0.25 µM) in data set [16]; 0.3 µg/mL (≈ 0.749 µM) in data set [17]; 0.5 µg/mL (≈ 1.25 µM) in data set [18]; 0.08 µg/mL (≈ 0.2 µM) in data set [19]. For the same compound, the Activity in data set [3] was found to be 100%; in data set [4], 100%; in data set [5], 100%; in data set [6], 100%; in data set [7], 100%; in data set [8], 0%. Moreover, the Activity in data set [9] came out at 0%. The outcome in [20] was Active.
For `COc1cc([C@@H]2c3cc4c(cc3C[C@H]3COC(=O)[C@@H]32)OCO4)cc(OC)c1O` [4'-DEMETHYLDEOXYPODOPHYLLOTOXIN], in data set [1], the LC50 was 0.2 µg/mL (≈ 0.52 µM). The EC50 was 0.005 µg/mL (≈ 0.013 µM) in data set [2]; 0.08 µg/mL (≈ 0.208 µM) in data set [10]; 0.01 µg/mL (≈ 0.026 µM) in data set [11]; 0.03 µg/mL (≈ 0.078 µM) in [12]; 0.01 µg/mL (≈ 0.026 µM) in [13]; 0.02 µg/mL (≈ 0.052 µM) in data set [14]. In addition, the EC50 in [15] is 0.02 µg/mL (≈ 0.052 µM); in data set [16], 0.03 µg/mL (≈ 0.078 µM); in data set [17], 0.1 µg/mL (≈ 0.26 µM); in data set [18] it was 2.1 µg/mL (≈ 5.46 µM); in data set [19], 0.01 µg/mL (≈ 0.026 µM). For the same compound, the Activity in data set [3], in [4], in [5], in data set [6], in data set [7] and in data set [8] was 100% each time. Further, the Activity in [9] is on record as 0%. In data set [20], the outcome was Active.

The values are drawn from ChEMBL document CHEMBL1147382, “Cytotoxic constituents from Hyptis verticillata” (J Nat Prod, 1993).
